The text below walks through data of ChEMBL document CHEMBL4052643, “Development of molecular tools based on the dopamine D3 receptor ligand FAUC 329 showing inhibiting effects on drug and food maintained behavior” (Bioorg Med Chem, 2017).

SMILES strings stand for the structures. The source made the active and inactive calls. The rule behind the calls is not given here.

For orientation: Ki means a measure of affinity in units of concentration, obtained from inhibition or displacement.

The target in one data set is D(1B) dopamine receptor (Homo sapiens, UniProt P21918). In words: Displacement of […] from human D5 receptor expressed in HEK293T cell membranes. Also noted: species or system HEK-293T.
D(1B) dopamine receptor, sequence (P21918 whole entry): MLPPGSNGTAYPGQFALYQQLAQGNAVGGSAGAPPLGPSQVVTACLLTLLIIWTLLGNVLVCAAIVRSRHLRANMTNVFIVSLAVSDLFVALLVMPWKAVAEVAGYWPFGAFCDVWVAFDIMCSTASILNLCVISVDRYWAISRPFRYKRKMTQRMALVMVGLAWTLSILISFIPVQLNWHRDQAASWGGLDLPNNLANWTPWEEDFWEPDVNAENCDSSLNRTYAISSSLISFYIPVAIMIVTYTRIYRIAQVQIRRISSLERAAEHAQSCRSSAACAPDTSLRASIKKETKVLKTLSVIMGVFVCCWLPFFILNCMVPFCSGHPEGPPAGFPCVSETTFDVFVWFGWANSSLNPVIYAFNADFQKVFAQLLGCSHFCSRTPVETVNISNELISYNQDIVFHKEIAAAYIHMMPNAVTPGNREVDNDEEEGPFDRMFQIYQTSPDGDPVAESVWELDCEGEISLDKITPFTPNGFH
For data set [1], the target named is T1, D(2) dopamine receptor (Homo sapiens, UniProt P14416). Put plainly: Displacement of [3H]spiperone from human D2-short receptor expressed in CHO cell membranes.
T1 sequence (P14416 whole entry): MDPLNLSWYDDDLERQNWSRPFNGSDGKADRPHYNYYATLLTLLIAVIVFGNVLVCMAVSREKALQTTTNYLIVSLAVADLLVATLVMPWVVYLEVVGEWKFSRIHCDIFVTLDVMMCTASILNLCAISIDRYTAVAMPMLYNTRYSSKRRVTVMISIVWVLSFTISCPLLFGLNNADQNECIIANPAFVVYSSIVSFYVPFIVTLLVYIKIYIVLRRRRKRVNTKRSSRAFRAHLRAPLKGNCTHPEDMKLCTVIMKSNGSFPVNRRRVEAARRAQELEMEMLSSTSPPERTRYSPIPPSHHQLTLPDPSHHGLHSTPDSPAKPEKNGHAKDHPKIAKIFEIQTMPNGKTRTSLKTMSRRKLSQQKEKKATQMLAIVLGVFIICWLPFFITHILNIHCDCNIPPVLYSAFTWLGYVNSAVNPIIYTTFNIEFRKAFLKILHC
The target in data set [2] is T1, D(2) dopamine receptor. In words: Displacement of [3H]spiperone from human D2-long receptor expressed in CHO cell membranes. Background: Displacement assays read how much labelled ligand stays bound in the presence of the test substance.
A short description of data set [3]: Displacement of […] from porcine cerebral cortex 5-HT1A receptor. Also noted: species or system Sus scrofa.
Another data set deals with D(3) dopamine receptor (Homo sapiens, UniProt P35462). Put plainly: Displacement of [3H]spiperone from human D3 receptor expressed in CHO cell membranes.
D(3) dopamine receptor, sequence (P35462 whole entry): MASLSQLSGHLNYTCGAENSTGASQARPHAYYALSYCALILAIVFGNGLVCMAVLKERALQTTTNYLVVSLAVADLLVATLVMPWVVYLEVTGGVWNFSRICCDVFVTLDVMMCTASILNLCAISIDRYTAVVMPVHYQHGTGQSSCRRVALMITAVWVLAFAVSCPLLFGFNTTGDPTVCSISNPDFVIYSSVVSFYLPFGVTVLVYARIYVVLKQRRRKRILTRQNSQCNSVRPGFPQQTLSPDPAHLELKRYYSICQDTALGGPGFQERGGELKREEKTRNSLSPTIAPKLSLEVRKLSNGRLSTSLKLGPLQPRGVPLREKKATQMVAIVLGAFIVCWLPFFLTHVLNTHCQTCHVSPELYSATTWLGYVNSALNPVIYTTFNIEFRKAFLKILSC
A further data set concerns the target T2, D(4) dopamine receptor (Homo sapiens, UniProt P21917).
T2 sequence (P21917 whole entry): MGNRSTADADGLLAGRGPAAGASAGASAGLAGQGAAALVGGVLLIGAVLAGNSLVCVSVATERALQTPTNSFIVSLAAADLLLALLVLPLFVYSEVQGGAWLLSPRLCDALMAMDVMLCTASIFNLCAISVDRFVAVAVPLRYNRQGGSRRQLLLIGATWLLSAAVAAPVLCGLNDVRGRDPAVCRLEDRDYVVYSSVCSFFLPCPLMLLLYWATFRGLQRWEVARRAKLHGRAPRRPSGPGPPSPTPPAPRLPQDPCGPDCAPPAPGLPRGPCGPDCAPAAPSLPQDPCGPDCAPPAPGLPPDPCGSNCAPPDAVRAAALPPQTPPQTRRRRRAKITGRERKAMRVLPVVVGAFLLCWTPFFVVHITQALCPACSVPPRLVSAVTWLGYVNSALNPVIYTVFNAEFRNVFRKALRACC
In words: Displacement of [3H]spiperone from human D4 receptor expressed in CHO cell membranes.

Another data set deals with D(1A) dopamine receptor (Homo sapiens, UniProt P21728). Put plainly: Displacement of […] from human D1 receptor expressed in HEK293T cell membranes. Also noted: species or system HEK-293T.
D(1A) dopamine receptor, sequence (P21728 whole entry): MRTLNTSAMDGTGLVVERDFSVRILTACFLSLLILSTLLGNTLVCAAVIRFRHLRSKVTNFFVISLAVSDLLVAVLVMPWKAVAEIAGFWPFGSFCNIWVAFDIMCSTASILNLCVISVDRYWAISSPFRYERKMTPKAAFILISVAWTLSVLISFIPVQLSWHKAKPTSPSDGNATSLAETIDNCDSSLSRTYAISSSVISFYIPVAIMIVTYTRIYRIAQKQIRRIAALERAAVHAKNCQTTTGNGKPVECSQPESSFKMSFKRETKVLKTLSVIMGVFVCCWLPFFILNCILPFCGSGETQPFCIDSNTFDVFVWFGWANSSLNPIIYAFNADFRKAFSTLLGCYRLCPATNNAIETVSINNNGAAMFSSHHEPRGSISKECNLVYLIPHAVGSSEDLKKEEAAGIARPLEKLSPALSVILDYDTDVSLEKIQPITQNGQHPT
Data set [4] deals with 5-hydroxytryptamine receptor 2A (Homo sapiens, UniProt P28223). Put plainly: Displacement of [3H]ketanserin from human 5-HT2A receptor expressed in HEK293T cell membranes. Further details: species or system HEK-293T.
5-hydroxytryptamine receptor 2A, sequence (P28223 whole entry): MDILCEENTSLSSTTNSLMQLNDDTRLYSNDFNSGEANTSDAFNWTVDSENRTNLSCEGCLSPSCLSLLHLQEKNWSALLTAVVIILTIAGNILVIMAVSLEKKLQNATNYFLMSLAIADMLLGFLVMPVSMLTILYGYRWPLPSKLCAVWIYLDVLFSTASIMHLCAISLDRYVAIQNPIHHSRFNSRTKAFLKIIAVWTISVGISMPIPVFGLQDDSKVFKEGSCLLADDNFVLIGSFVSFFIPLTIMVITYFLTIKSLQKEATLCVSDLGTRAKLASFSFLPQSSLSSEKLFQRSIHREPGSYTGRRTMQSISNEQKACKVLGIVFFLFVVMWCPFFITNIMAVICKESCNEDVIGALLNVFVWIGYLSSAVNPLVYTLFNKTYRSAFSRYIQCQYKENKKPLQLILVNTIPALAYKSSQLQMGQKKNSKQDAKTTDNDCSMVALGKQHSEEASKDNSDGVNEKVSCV
Data set [5] is described as follows: Selectivity ratio of Ki for porcine cerebral cortex 5-HT1A receptor to Ki for human D3 receptor expressed in CHO cell membranes. Format: cell-based.
The species entered for data set [6] is Homo sapiens. Put plainly: Selectivity ratio of Ki for human D1 receptor expressed in HEK293T cell membranes to Ki for human D3 receptor expressed in CHO cell membranes. Format: cell-based.
The species named for data set [7] is Homo sapiens. In words: Selectivity ratio of Ki for human D2-long receptor expressed in CHO cell membranes to Ki for human D3 receptor expressed in CHO cell membranes. Format: cell-based.
The species entered for data set [8] is Homo sapiens. Put plainly: Selectivity ratio of Ki for human D2-short receptor expressed in CHO cell membranes to Ki for human D3 receptor expressed in CHO cell membranes. Format: cell-based.
The species entered for data set [9] is Homo sapiens. In words: Selectivity ratio of Ki for human D4 receptor expressed in CHO cell membranes to Ki for human D3 receptor expressed in CHO cell membranes. Format: cell-based.
The species entered for data set [10] is Homo sapiens. Put plainly: Selectivity ratio of Ki for human 5-HT2A receptor expressed in HEK293T cell membranes to Ki for human D3 receptor expressed in CHO cell membranes. Format: cell-based.
Data set [11] is filed under the species Homo sapiens. Put plainly: Selectivity ratio of Ki for human D5 receptor expressed in HEK293T cell membranes to Ki for human D3 receptor expressed in CHO cell membranes. Format: cell-based.
Data set [12] deals with Rhesus monkey. Put plainly: Reduction in food reinforcement-maintained behavior in monkey at 0.18 to 0.32 mg/kg, im administered as single dose 15 mins prior to food reinforcement during first component of session relative to control. Format: functional, Macaca mulatta. Further details: scale not given: the % may be the effect or the level left. To be noted: in the assay text read “0.32 mg/kg” for “0.18 to 0.32 mg/kg”. An outline of the steps: (§1)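 Male rhesus monkeys trained to respond for cocaine and food under daily 2 h FR30 sessions. Sessions ran in order: food 1, a 100-min i.v. cocaine (or saline) component, then food 2. Saline pretreatment served as baseline. Values are mean ± S.E.M. of four experiments, with significance by two-tailed t-test (p < 0.05).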

Data set [13] concerns Rhesus monkey. In words: Reduction in food reinforcement-maintained behavior in monkey at 0.18 to 0.32 mg/kg, im administered as single dose 15 mins prior to food reinforcement during second component of session relative to control. Format: functional, Macaca mulatta. Also noted: scale not given: the % may be the effect or the level left. The procedure, abridged: as §1
The test system of data set [14] is Rhesus monkey. Put plainly: Reduction in cocaine-maintained responding in monkey at 0.18 to 0.32 mg/kg, im administered as single dose 15 mins prior to self administration of 0.003 mg/kg, iv per injection of cocaine for 100 mins relative to control. Format: functional, Macaca mulatta. Also noted: scale not given: the % may be the effect or the level left. The procedure, abridged: as §1

The test system of data set [15] is Rhesus monkey. In words: Reduction in cocaine-maintained responding in monkey at 0.18 to 0.32 mg/kg, im administered as single dose 15 mins prior to self administration of 0.1 mg/kg, iv per injection of cocaine for 100 mins relative to control. Also noted: scale not given: the % may be the effect or the level left. Format: functional, Macaca mulatta. The procedure, abridged: as §1

Data set [16] relates to Rhesus monkey. In words: Reduction in cocaine-maintained responding in monkey at 0.18 to 0.32 mg/kg, im administered as single dose 15 mins prior to self administration of 0.01 to 0.03 mg/kg, iv per injection of cocaine for 100 mins relative to control. Also noted: scale not given: the % may be the effect or the level left. Format: functional, Macaca mulatta. An outline of the steps:
as §1

Data set [17] deals with Rhesus monkey. Put plainly: Reduction in cocaine-maintained responding in monkey administered im 15 mins prior to self administration of 0.1 mg/kg, iv per injection of cocaine for 100 mins. Conditions: Macaca mulatta. Format: functional, organism-based. The procedure, abridged:
as §1

A short description of data set [18]: Drug uptake in rat pituitary gland at 10 to 15 MBq, iv after 40 mins pretreated with D3 ligand BP897 by PET imaging method. Format: ADME, organism-based. To be noted: in vivo. An outline of the steps: (§2)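 In vivo PET scan of rats given the [¹⁸F]-labelled radioligand. Whole pituitary gland uptake measured at 40 min p.i. as %ID/g, with or without BP897 pretreatment.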

Data set [19] is described as follows: Drug uptake in rat brain ependyma cell layer at 10 to 15 MBq, iv after 60 mins by phosphorus imaging based autoradiography. Format: ADME, organism-based. Conditions: in vivo, 1 h. The procedure, abridged:
(§3)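 Rats injected with the [¹⁸F]-labelled radioligand, alone or co-injected with BP897. Coronal brain sections taken at 60 min p.i. for ex-vivo autoradiography and overlaid with HE-stained sections. Uptake expressed as region of interest-to-background ratio, with control animals compared against BP897 co-injected animals.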

The nature of data set [20]: Drug uptake in rat pituitary gland at 10 to 15 MBq, iv after 40 mins by PET imaging method. Format: ADME, organism-based. To be noted: in vivo. An outline of the steps: as §2
Data set [21] can be described thus: Drug uptake in rat brain striatum at 10 to 15 MBq, iv after 60 mins by phosphorus imaging based autoradiography. Conditions: in vivo, 1 h. Format: ADME, organism-based. The procedure, abridged:
as §3

Data set [22] can be described thus: Drug uptake in rat brain plexus tissue at 10 to 15 MBq, iv after 60 mins by phosphorus imaging based autoradiography. Format: ADME, organism-based. To be noted: in vivo, 1 h. An outline of the steps:
as §3

A short description of data set [23]: Drug uptake in rat brain ventricles at 10 to 15 MBq, iv after 40 mins by PET imaging method. Format: ADME, organism-based, Brain ventricle. Conditions: in vivo.
Data set [24] is described as follows: Drug uptake in rat brain ventricles at 10 to 15 MBq, iv after 60 mins by phosphorus imaging based autoradiography. Format: ADME, organism-based, Brain ventricle. Conditions: in vivo, 1 h. An outline of the steps:
as §3

The nature of data set [25]: Drug uptake in rat brain calleja islands at 10 to 15 MBq, iv after 60 mins by phosphorus imaging based autoradiography. Format: ADME, organism-based, Calleja island. To be noted: in vivo, 1 h. The procedure, abridged:
as §3

Another data set has as its system Brain. In words: Drug uptake in rat brain at 10 to 15 MBq, iv after 40 mins by PET imaging method. Format: ADME, organism-based. Conditions: in vivo.
In data set [26] the target is D(3) dopamine receptor (Rattus norvegicus) (UniProt P19020). Put plainly: Displacement of BP897 from D3 receptor in rat brain islands of calleja at 5 MBq after 45 mins by phosphorus imaging based autoradiography. To be noted: 5 M, tested as the 18F-labelled form.
D(3) dopamine receptor (Rattus norvegicus), sequence (P19020 whole entry): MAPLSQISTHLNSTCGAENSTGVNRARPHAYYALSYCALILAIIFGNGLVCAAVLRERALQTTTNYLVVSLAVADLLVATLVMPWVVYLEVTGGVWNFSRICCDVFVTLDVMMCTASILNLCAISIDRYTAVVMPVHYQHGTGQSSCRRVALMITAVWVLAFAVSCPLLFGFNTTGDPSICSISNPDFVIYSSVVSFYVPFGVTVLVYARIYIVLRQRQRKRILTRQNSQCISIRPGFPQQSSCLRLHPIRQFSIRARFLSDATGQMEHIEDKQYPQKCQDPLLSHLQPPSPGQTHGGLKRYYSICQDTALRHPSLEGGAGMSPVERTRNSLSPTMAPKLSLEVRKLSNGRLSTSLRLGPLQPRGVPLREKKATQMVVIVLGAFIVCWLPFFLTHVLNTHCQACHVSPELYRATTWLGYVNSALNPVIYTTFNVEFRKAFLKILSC
Data set [27] has the same target. In words: Displacement of BP897 from D3 receptor in rat brain cortex at 5 MBq after 45 mins by phosphorus imaging based autoradiography. To be noted: 5 M, tested as the 18F-labelled form.
Data set [28] shares this target. In words: Displacement of BP897 from D3 receptor in rat brain lateral septum nuclei at 5 MBq after 45 mins by phosphorus imaging based autoradiography. Conditions: 5 M, tested as the 18F-labelled form.
For data set [29] the target is unchanged. Put plainly: Displacement of BP897 from D3 receptor in rat brain striatum at 5 MBq after 45 mins by phosphorus imaging based autoradiography. Conditions: 5 M, tested as the 18F-labelled form.
Setting [30] is: tested as the 18F-labelled form.

In the case of `O=C(NCCCCN1CC[N+]2(CCOc3ccccc32)CC1)c1cc2ccccn2n1`, the Ki at D(1B) dopamine receptor is above 50000 nM; at D(2) dopamine receptor [1], 4500 nM; on D(2) dopamine receptor [2], 6300 nM; in [3], 900 nM; on D(3) dopamine receptor, 200 nM; at D(4) dopamine receptor it was above 10000 nM. Also, the inhibitory constant (Ki) is 5700 nM on D(1A) dopamine receptor and above 10000 nM in [4].

As to `CC(C)(C)c1nc(N2CCN(CCCCNC(=O)c3cc4ccccc4s3)CC2)cc(C(F)(F)F)n1`, the inhibition constant Ki on D(1B) dopamine receptor was above 10000 nM; on D(2) dopamine receptor [1], 2700 nM; at D(2) dopamine receptor [2], 4000 nM; in data set [3] it was above 50000 nM; on D(3) dopamine receptor, 2.4 nM; on D(4) dopamine receptor it was above 10000 nM. Besides, the Ki was above 10000 nM on D(1A) dopamine receptor and 7100 nM in [4]. Besides, the Ratio Ki (in data set [5]; in the data set listed under Homo sapiens [6]; in the data set filed under Homo sapiens [7]; in the data set filed under Homo sapiens [8]; in the data set filed under Homo sapiens [9]; in the data set listed under Homo sapiens [10]) was 1000 to 20000 in each case. For the same compound, in the data set listed under Homo sapiens [11], the Ratio Ki is 1000 to 20000.

With `COc1ccccc1N1CCN(CCCCNC(=O)c2cc3ccccn3n2)CC1`, the Activity is 30% in the data set on Rhesus monkey [12]; 80% with Rhesus monkey [13]; below 25% in the data set on Rhesus monkey [14]; 45% in the data set on Rhesus monkey [15]; 70 - 75% in the data set on Rhesus monkey [16]; “Dose-dependent effect” in the data set on Rhesus monkey [17]. Affinity in data set [3] was put at a Ki of 10 nM.

On to `CC(C)(C)c1nc(N2CCN(CCCCNC(=O)c3cc4ccccn4n3)CC2)cc(C(F)(F)F)n1`, for which the Ki at D(1B) dopamine receptor turned out to be 5700 nM; at D(2) dopamine receptor [1] it was 200 nM; at D(2) dopamine receptor [2] it was 430 nM; in data set [3], 9800 nM; at D(3) dopamine receptor, 1.2 nM; at D(4) dopamine receptor, 4700 nM. For the same compound, the inhibition constant Ki on D(1A) dopamine receptor came to 7500 nM; in [4], 2700 nM. Besides, the Ratio Ki in data set [5] stood at 8000.

As for `O=C(NCCCCN1CCN(c2ccccc2OCC[18F])CC1)c1cc2ccccn2n1`, the Drug uptake result is given as “Not Active” in data set [18]; “Active” in data set [19]; 0.394 % ID/g in data set [20]; “Not Active” in [21]; “Active” in data set [22]; “Active” in [23]. Also, the results for the Drug uptake entry (in data set [24]; in data set [25]; in the data set with Brain) were “Active”, “Not Active” and “Active”, respectively. Besides, at D(3) dopamine receptor, the inhibition constant (Ki) came to 0.31 nM.

For `CN(C)C(=O)N[C@H]1CC[C@H](CCN2CCN(c3cccc(Cl)c3Cl)CC2)CC1` [CARIPRAZINE], the Ki at D(1B) dopamine receptor worked out at 7900 nM.

Turning to `O=C(NCCCCN1CCN(c2ccccc2OCCF)CC1)c1cc2ccccn2n1`, the inhibition constant Ki at D(1B) dopamine receptor worked out at 3800 nM; on D(2) dopamine receptor [1], 21 nM; on D(2) dopamine receptor [2], 39 nM; in data set [3], 6.5 nM; on D(3) dopamine receptor it was 0.31 nM; at D(4) dopamine receptor, 160 nM. The Ki on D(1A) dopamine receptor came to 860 nM; in data set [4], 520 nM. The inhibition result in data set [26], in data set [27], in data set [28] and in data set [29] was “Active” throughout. Also, the values for the Ratio Ki in the data set filed under Homo sapiens [7] (setting [30]) and in the data set filed under Homo sapiens [8] (setting [30]) were 130 and 68, respectively.
